Test results taken from article PMC5677758 (Journal of the American Chemical Society, 2017).

Biological target: T1, GBA3 (Homo sapiens, UniProt Q9H227)
T1 sequence (Q9H227 1-469): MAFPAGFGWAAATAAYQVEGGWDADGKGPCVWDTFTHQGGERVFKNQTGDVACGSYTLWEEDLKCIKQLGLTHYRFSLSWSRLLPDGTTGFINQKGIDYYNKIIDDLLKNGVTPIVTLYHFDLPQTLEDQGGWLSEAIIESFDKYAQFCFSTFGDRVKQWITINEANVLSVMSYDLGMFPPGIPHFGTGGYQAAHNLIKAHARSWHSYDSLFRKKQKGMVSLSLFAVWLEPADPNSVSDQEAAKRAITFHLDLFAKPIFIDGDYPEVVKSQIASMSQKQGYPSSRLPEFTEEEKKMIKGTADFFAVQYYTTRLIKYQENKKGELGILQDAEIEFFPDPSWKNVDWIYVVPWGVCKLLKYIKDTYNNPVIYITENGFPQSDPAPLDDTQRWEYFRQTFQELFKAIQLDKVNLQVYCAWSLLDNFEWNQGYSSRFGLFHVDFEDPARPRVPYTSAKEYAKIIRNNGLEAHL
Experiment: GBA3 in vitro assay, homogenates of HEK293T overexpressing GBA3
Type: biochemical
In short: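 Lysate from HEK293T cells stably overexpressing human GBA3 was pretreated 30 min with 1 mM conduritol β epoxide to block GBA1. Assay in 100 mM Hepes pH 7.0 with 0.1% BSA for 1 h, with 0.05–5 mM 4MU-β-D-glucopyranoside plus inhibitor and no inhibitor preincubation. […] Duplicates; Ki from curve fit.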

- Ki: > 1000 µM
Compound: CCCCN1C[C@H](O)[C@@H](O)[C@H](O)[C@H]1CO [compound 1, N-butyldeoxynojirimycin]
